Test [1] deals with Mus musculus. Briefly: Percent anticonvulsant activity against pentylenetetrazole (PTZ)-induced attacks at 100 mg/kg peroral dose. The format is functional. Particulars: route oral. The procedure, abridged: (§1)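 Male CD-1 mice dosed po in 1% carboxymethylcellulose, 30 min before PTZ (90 mg/kg sc, in 0.9% saline). Occurrence of clonic generalized convulsions noted over 30 min; χ² analysis vs control mice.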

Test [2] has as its system Mus musculus. The test is described as follows: Anxiolytic activity in mice using light-dark box and % time spent in light was reported at 100 mg/kg peroral dose. The class given is functional. The settings on record: route oral. The procedure, abridged: (§2)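 Male CD-1 mice (22–24 g) given drug po in 1% carboxymethylcellulose (10 mL/kg). Each mouse placed in the centre of the lighted area facing away from the dark compartment and allowed to explore for 5 min; time spent in the illuminated side and number of transfers between compartments recorded. Tests run between 10:00 and 15:00.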

Test [3] relates to Mus musculus. The test is described as follows: Anxiolytic activity in mice using light-dark box and % time spent in light was reported at 30 mg/kg peroral dose. The format is functional. The settings on record: route oral. The procedure, abridged:
as §2

Test [4] has as its system Mus musculus. The test is described as follows: Motor coordination of mouse as number of falls in 30 sec was reported after 100 mg/kg peroral dose using rotarod test. The format is functional. The settings on record: route oral. The procedure, abridged:
(§3)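 Male CD-1 mice dosed po (suspension in 1% carboxymethylcellulose, 10 mL/kg). Rota rod turning at 24 rpm; falls from the rod counted over 30 s, 25 min after drug administration.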

Test [5] deals with Mus musculus. Briefly: Anxiolytic activity in mice using light-dark box and no. of transfers between compartments were reported at 100 mg/kg peroral dose. The class given is functional. The settings on record: route oral. The procedure, abridged:
as §2

Test [6] deals with Mus musculus. Briefly: Anxiolytic activity in mice using light-dark box and no. of transfers between compartments were reported at 30 mg/kg peroral dose. The settings on record: route oral. The class given is functional. The procedure, abridged: as §2
Test [7] concerns the target GABA-A receptor; anion channel (Homo sapiens) (UniProt P14867+P47870+P18507+P28472+P48169+Q99928+Q9UN88+P34903+O00591+O14764+Q8N1C3+P18505+P78334+P47869+P31644+Q16445). The test is described as follows: Percent inhibition [3H]Ro-151788 binding to Benzodiazepine receptor from bovine brain membrane at 10 uM. Particulars: Bos taurus, target entry is the homologue from another species.

The subject of test [8] is Mus musculus. The test is described as follows: Percent anticonvulsant activity against pentylenetetrazole (PTZ)-induced attacks at 10 mg/kg peroral dose. Particulars: route oral. The format is functional. The procedure, abridged:
as §1

Test [9] relates to Mus musculus. Briefly: Anxiolytic activity in mice using light-dark box and % time spent in light was reported at 10 mg/kg peroral dose. The format is functional. Particulars: route oral. The procedure, abridged:
as §2

For test [10], the system named is Mus musculus. Briefly: Motor coordination of mouse as number of falls in 30 sec was reported after 10 mg/kg peroral dose using rotarod test. The format is functional. Particulars: route oral. The procedure, abridged:
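Male CD-1 mice are dosed po in 1% CMC (flumazenil ip). Falls from a rota rod turning at 24 rpm are counted over 30 s, 25 min after drug administration, and compared with vehicle-treated mice. Means ± SEM.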

The test system of test [11] is Mus musculus. Briefly: Anxiolytic activity in mice using light-dark box and no. of transfers between compartments were reported at 10 mg/kg peroral dose. The class given is functional. The settings on record: route oral. In outline:
as §2

The target of test [12] is GABA-A receptor; anion channel. Set-up: species or system Bos taurus.
The test system of test [13] is Mus musculus. The test is described as follows: Percent anticonvulsant activity against pentylenetetrazole (PTZ)-induced attacks at 3 mg/kg peroral dose. The format is functional. Particulars: route oral. The procedure, abridged: as §1
Test [14] relates to Mus musculus. The test is described as follows: Motor coordination of mouse as number of falls in 30 sec was reported after 3 mg/kg peroral dose using rotarod test. The format is functional. Particulars: route oral. The procedure, abridged:
as §3

In test [15] the test system is Mus musculus. The test is described as follows: Percent anticonvulsant activity against pentylenetetrazole (PTZ)-induced attacks at 30 mg/kg peroral dose. The format is functional. Particulars: route oral. The procedure, abridged:
as §1

Test [16] deals with Mus musculus. Briefly: Motor coordination of mouse as number of falls in 30 sec was reported after 30 mg/kg peroral dose using rotarod test. The format is functional. The settings on record: route oral. In outline:
as §3

For test [17], the system named is Mus musculus. The test is described as follows: Anxiolytic activity in mice using light-dark box and % time spent in light was reported at 3 mg/kg peroral dose. The class given is functional. The settings on record: route oral. The procedure, abridged: as §2
Test [18] has as its system Mus musculus. Briefly: Anxiolytic activity in mice using light-dark box and no. of transfers between compartments were reported at 3 mg/kg peroral dose. The format is functional. The settings on record: route oral. The procedure, abridged: as §2
Test [19] in a line: Displacement of [3H]Ro-151788 from rat GABA-A receptor alpha-5-beta-3-gamma-2 subunits expressed in HEK293 cells. The class given is cell-based. The procedure, abridged: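 Recombinant rat GABA-A subtypes are stably expressed in HEK293 cells grown in MEM/EBSS with 10% FCS at 37 °C. Membranes are made in 10 mM potassium phosphate pH 7.4 and resuspended with 100 mM KCl. Incubation uses 1–2 nM [3H]Ro15-1788 with compound at 10^-9–10^-5 M (≥6 concentrations), 1 h at 4 °C. […] Ki comes from Cheng–Prusoff, n=5, in triplicate.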

For test [20], the system named is Mus musculus. Briefly: Motor coordination of mouse as number of falls in […] was reported after 10 mg/kg peroral dose using rotarod test. The settings on record: route oral. The format is functional.

Turning to `CCOC(=O)c1ncn2c1CN(C)C(=O)c1cc(F)ccc1-2.CN1C(=O)CN=C(c2ccccc2)c2cc(Cl)ccc21`, the Activity came to 20% in test [1], 107% in [2] and 154.8% in test [3]. The No. of falls in [4] is 0.4. In addition, the No. of transfers is recorded as 15.6 in test [5] and 23 in test [6].

Take `O=C(OCc1ccco1)c1cnn2c1n[n+]([O-])c1ccc(Cl)cc12` [listing 1 of 2 here]: the inhibition in [7] was found to be 100%.

On to `CN1C(=O)CN=C(c2ccccc2)c2cc(Cl)ccc21.O=C(OCc1ccsc1)c1cnn2c1n[n+]([O-])c1ccc(Cl)cc12`, for which the Activity in [8] is 100%; in test [9], 149.16%. This molecule displayed a No. of falls in test [10] of 0.55. Moreover, the No. of transfers in test [11] stood at 27.9.

`O=C(OCc1cccs1)c1cnn2c1nnc1ccc(Cl)cc12` yielded an inhibition in test [7] of 96%. The molecule further gave a Ki in [12] of 0.00626 µM.

Take `CN1C(=O)CN=C(c2ccccc2)c2cc(Cl)ccc21.O=C(OCc1cccs1)c1cnn2c1n[n+]([O-])c1ccc(Cl)cc12`: in [13], the Activity came out at 50%. The molecule also returned a No. of falls in test [14] of 0.3.

In test [7], `CC(C)OC(=O)c1cnn2c1n[n+]([O-])c1ccc(Cl)cc12` came in with an inhibition of 97%. In test [12], this molecule gave a Ki of 0.272 µM.

With `O=C(Cc1cnn2c1n[n+]([O-])c1ccc(Cl)cc12)OCc1ccccc1`, the inhibition in test [7] was found to be 32%.

For `O=C(OCc1ccsc1)c1cnn2c1n[n+]([O-])c1ccc(Cl)cc12` [listing 1 of 2 here], in test [7], the inhibition was determined as 97%.

Take `O=C(OCc1ccoc1)c1cnn2c1n[n+]([O-])c1ccc(Cl)cc12` [listing 1 of 2 here]: the affinity in [12] corresponds to a Ki of 0.0114 µM. Further, the Activity is on record as 20% in test [8]; 36.4% in test [1]; 0% in [13]; 30% in [15]; 118.95% in [9]; 127.18% in test [2]. The Activity in test [3] was determined as 132.27%. Besides, the No. of falls is on record as 0.2 in [10], 0.18 in test [4], 0.14 in [14] and 0.1 in test [16]. Further, the No. of transfers in test [5] turned out to be 19.7; in test [6], 20.4; in test [11], 16.57.

With `O=C(CC1C=NN2c3cc(Cl)ccc3[N+]([O-])=NC12)Oc1ccccc1Cl` (centres undefined), in test [7], the inhibition came out at 87%. This molecule yielded a Ki in [12] of 0.489 µM.

Molecule `COc1ccccc1COC(=O)C1C=NN2c3cc(Cl)ccc3[N+]([O-])=NC12` (centres undefined) displayed an inhibition in test [7] of 100%. This molecule also registered a Ki in test [12] of 0.001 µM.

In test [7], `CC(OC(=O)c1cnn2c1n[n+]([O-])c1ccc(Cl)cc12)c1ccccc1` (centres undefined) came in with an inhibition of 95%. For the same molecule, the Ki in test [12] stood at 0.138 µM.

With `CN1C(=O)CN=C(c2ccccc2)c2cc(Cl)ccc21.O=C(OCc1ccco1)c1cnn2c1n[n+]([O-])c1ccc(Cl)cc12`, the Activity amounted to 88.9% in [8] and 142.02% in [9]. The same molecule had a No. of falls in test [10] of 1.55. In addition, the No. of transfers in test [11] worked out at 27.1.

In turn, `COc1ccccc1OC(=O)CC1C=NN2c3cc(Cl)ccc3[N+]([O-])=NC12` (centres undefined) came in with an inhibition in [7] of 88%. Also, in [12], the Ki was determined as 0.171 µM.

Molecule `Cc1ccccc1OC(=O)CC1C=NN2c3cc(Cl)ccc3[N+]([O-])=NC12` (centres undefined) registered an inhibition in test [7] of 70%.

Consider `O=C(OCc1ccsc1)c1cnn2c1n[n+]([O-])c1ccc(Cl)cc12` [listing 2 of 2 here], for which, in test [12], the affinity corresponds to a Ki of 0.0133 µM. Also, the Activity in test [8] came to 18.2%; in test [13], 30%; in test [15], 9%; in test [9] it was 91.84%; in [17], 110.3%. For the same molecule, the figures for the No. of falls in test [10], in [14] and in [16] were 0.36, 0.2 and 0.27, respectively. Besides, the No. of transfers in test [18] is 15.7; in [11], 16.

In the case of `O=C(OCC1CCOC1)c1cnn2c1n[n+]([O-])c1ccc(Cl)cc12` (centres undefined), the inhibition in test [7] was 85%. The molecule further returned a Ki in test [12] of 0.68 µM.

On to `COc1ccccc1COC(=O)Cc1cnn2c1n[n+]([O-])c1ccc(Cl)cc12`, for which the inhibition in test [7] was found to be 50%.

Take `Cc1ccc(-c2nc3ccc(C)cn3c2CC(=O)N(C)C)cc1` [ZOLPIDEM]: in test [19], the Ki is more than 1 µM.

In the case of `CCOC(=O)Cc1cnn2c1n[n+]([O-])c1ccc(Cl)cc12`, the inhibition in test [7] came to 53%.

In turn, `O=C(OCc1ccoc1)c1cnn2c1n[n+]([O-])c1ccc(Cl)cc12` [listing 2 of 2 here] had an inhibition in [7] of 96%.

The molecule `O=C(OCc1cccs1)c1cnn2c1n[n+]([O-])c1ccc(Cl)cc12` displayed an inhibition in [7] of 93%.

`O=C(Cc1cnn2c1n[n+]([O-])c1ccc(Cl)cc12)OCc1ccsc1`: the inhibition in [7] is 45%.

In test [7], `O=C(Cc1cnn2c1n[n+]([O-])c1ccc(Cl)cc12)OCc1cccs1` showed an inhibition of 35%.

As to `O=C(OCc1ccncc1)c1cnn2c1n[n+]([O-])c1ccc(Cl)cc12`, the inhibition in test [7] was determined as 100%. In test [12], this molecule had a Ki of 0.044 µM.

In test [8], `CN1C(=O)CN=C(c2ccccc2)c2cc(Cl)ccc21.O=C(OCc1ccoc1)c1cnn2c1n[n+]([O-])c1ccc(Cl)cc12` yielded an Activity of 88.9%. For the same molecule, the No. of falls in test [10] was 0.44.

In [7], `O=C(Cc1cnn2c1n[n+]([O-])c1ccc(Cl)cc12)Oc1ccccc1` yielded an inhibition of 79%.

As to `O=C(OCc1ccco1)c1cnn2c1n[n+]([O-])c1ccc(Cl)cc12` [listing 2 of 2 here], the inhibitory constant (Ki) in test [12] was determined as 0.0244 µM. Besides, the Activity in test [8] stood at 27.3%; in test [1], 27.3%; in test [15] it was 7.7%; in test [9] it was 96.8%; in [2], 96.16%; in test [3], 125.02%. The No. of falls was 0.27 in test [20], 0.45 in [4] and 0.08 in test [16]. For the same molecule, the No. of transfers in test [5] turned out to be 14; in test [6], 18.6; in [11] it was 15.71.

For `CCOC(=O)c1ncn2c1CN(C)C(=O)c1cc(F)ccc1-2.O=C(OCc1cccs1)c1cnn2c1n[n+]([O-])c1ccc(Cl)cc12`, the Activity in test [2] is 124.08%. The molecule further had a No. of transfers in test [5] of 23.

Take `COc1ccccc1COC(=O)c1cnn2c1nnc1ccc(Cl)cc12`: in test [7], the inhibition is 97%. In [12], this molecule registered a Ki of 0.0017 µM.

The values are drawn from ChEMBL document CHEMBL1135690, “Benzodiazepine receptor ligands. 7. Synthesis and pharmacological evaluation of new 3-esters of the 8-chloropyrazolo[5,1-c][1,2,4]benzotriazine 5-oxide. 3-(2-Thienylmethoxycarbonyl) derivative: an anxioselective agent in rodents” (J Med Chem, 2002).
